pIC50: −log10 of the molar value. Calls of active or inactive are those of the source. The calls are words filed in the database; no cut-off is given here.
Experiments:
[1] = n-Octanol-phosphate buffer partition coefficient, log D at pH 7.4 by shake-flask method; format: physicochemical
Procedure, shortened: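 Dye was added to saturation in equal volumes (2 mL) of n-octanol and pH 7.4 phosphate buffer. The mixture was sonicated 30 min and left to settle 4 h. Each layer was diluted in dichloromethane and absorbance measured. Log D7.4 was taken from the ratio of absorbances between the two layers.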

R3230AC [2] = assay: Phototoxicity in rat R3230AC cells irradiated with halogen lamp pretreated 24 hrs before irradiation by MTT assay; format: functional, cell-based; conditions: light or radiation study
Procedure, shortened: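 Cells were seeded at 1.0–1.5 × 10^4 per well, grown 24 h, then given 1–20 µM dye in complete medium for 24 h. After two saline rinses, cells in clear medium were irradiated with halogen broadband light (400–850 nm, water-filtered) at 3 mW cm−2 for 1 h while orbiting. They were refed and grown 24 h more. Viability was read by MTT as a percentage of light-exposed dye-free controls.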

R3230AC [3] = assay: Cellular uptake in rat R3230AC cells measured per cell at 10 uM after 24 hrs; format: ADME, cell-based
Procedure, shortened: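 R3230AC cells were grown in α-MEM with 10% bovine growth serum at 37 °C and 5% CO2. Dyes were diluted from 2 mM DMSO stocks. Intracellular dye content was measured by fluorescence at dye-appropriate excitation and emission wavelengths and converted using a fluorescence calibration curve.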

R3230AC [4] = assay: Cytotoxicity against rat R3230AC cells up to 20 uM for 24 hrs in dark; format: functional, cell-based
R3230AC [5] = assay: Stability in rat R3230AC cell lysate at 10 uM after 24 hrs; format: ADME, cell-based
Procedure, shortened: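 Cells seeded at 2.0–3.0 × 10^4 per well were grown 24 h, then exposed to dye in complete medium for 24 h. After two 0.9% NaCl rinses, cells were lysed in DMSO. Fluorescence (excitation 550 nm, emission 555–750 nm) was compared with dye in DMSO, including the ratio of the 580 and 650 nm peaks.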

Structure (SMILES) | logD [1] | pIC50 (R3230AC [2]) | Activity (R3230AC [3]) | Activity (R3230AC [4]) | Stability (R3230AC [5])
CCN(CC)c1ccc2c(-c3ccccc3C(=O)O)c3ccc(=[N+](CC)CC)cc-3oc2c1 [RHODAMINE B] | 2.2 |  |  |  | 
CN(C)c1ccc2cc3ccc(N(C)C)cc3nc2c1 | -0.99 | 5.64 |  |  | 
CN(C)c1ccc2cc3ccc(N(C)C)cc3[n+](CCCOc3ccc(-c4c5nc(c(-c6ccccc6)c6ccc([nH]6)c(-c6ccccc6)c6nc(c(-c7ccccc7)c7ccc4[nH]7)C=C6)C=C5)cc3)c2c1.[I-] | 0.79 | 5.48 | 68.2 fmol |  | 
CCN(CC)c1ccc2c(-c3ccccc3C(C)=O)c3ccc(=[N+](CC)CC)cc-3oc2c1 |  |  |  | inactive | 
CCN(CC)c1ccc2c(-c3ccccc3C(=O)OCCCOc3ccc(-c4c5nc(c(-c6ccccc6)c6ccc([nH]6)c(-c6ccccc6)c6nc(c(-c7ccccc7)c7ccc4[nH]7)C=C6)C=C5)cc3)c3ccc(=[N+](CC)CC)cc-3oc2c1.[I-] | 3.53 | 5.40 |  | inactive | Stable
Oc1ccc(-c2c3nc(c(-c4ccccc4)c4ccc([nH]4)c(-c4ccccc4)c4nc(c(-c5ccccc5)c5ccc2[nH]5)C=C4)C=C3)cc1 | 2.3 |  | 5.6 fmol | inactive | 
